ChEMBL document CHEMBL3124806, “Imidazopyridine-fused [1,3]-diazepinones: synthesis and antiproliferative activity” (Eur J Med Chem, 2014)
Activity calls are given as the source filed them. The calls are words filed in the database; no cut-off is given here.

Tests used:
COLO 205 = assay: Cytotoxicity against human COLO205 cells after 48 hrs by SRB assay; type: functional; conditions: COLO 205, 48 h
Method in brief: (§1)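 NCI-60 five-dose testing, 100 to 0.01 µM, under a 48 h continuous-exposure protocol. Growth estimated by SRB protein assay, read spectrophotometrically against untreated controls; IC50 derived from the dose-response.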

SW-620 = assay: Cytotoxicity against human SW620 cells after 48 hrs by SRB assay; type: functional; conditions: SW-620, 48 h
Method in brief: (§2)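 NCI-60 five-dose mode on the full human tumour line panel. Concentrations ran from 100 to 0.01 µM with 48 h continuous exposure. Growth was estimated by SRB protein staining against untreated controls, and IC50 values were derived from the dose–response.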

SNB-19 = assay: Cytotoxicity against human SNB19 cells after 48 hrs by SRB assay; type: functional; conditions: SNB-19, 48 h; method in brief: as §2
SK-OV-3 = assay: Cytotoxicity against human SKOV3 cells after 48 hrs by SRB assay; type: functional; conditions: SK-OV-3, 48 h; method in brief: as §2
MDA-MB-435 [1] = assay: Cytotoxicity against human MDA-MB-435 cells at 5 uM after 8 hrs by MTT assay; type: functional
Method in brief: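 MDA-MB-435 cells in DMEM/Ham's F12 (1:1) with 10% FCS, 37 °C, 5% CO2. Time course at a fixed 5 µM, incubated 8, 16, 24 or 48 h. Viability then read by MTT reduction (0.5 mg/mL, 4 h), formazan dissolved in EtOH/DMSO, absorbance at 540 nm, as percent living cells.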

NCI-H226 = assay: Cytotoxicity against human NCI-H226 cells after 48 hrs by SRB assay; type: functional; conditions: NCI-H226, 48 h
Method in brief: (§3)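 NCI-60 five-dose screen: cells exposed continuously for 48 h across 100 to 0.01 µM. Growth or viability estimated by sulforhodamine B protein staining, read spectrophotometrically against untreated controls; IC50 taken from the dose-response.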

SF-539 = assay: Cytotoxicity against human SF539 cells after 48 hrs by SRB assay; type: functional; conditions: SF-539, 48 h; method in brief: as §3
[2] = Cytotoxicity against human UO31 cells after 48 hrs by SRB assay; type: functional; conditions: UO-31, 48 h; method in brief: as §2
MDA-MB-435 [3] = assay: Induction of apoptosis in human MDA-MB-435 cells assessed as alterations in stress action fibre aggregation at 5 uM after 20 hrs by Hoechst 33342 staining-based […] microscopy; type: functional, cell-based
Method in brief: (§4)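 MDA-MB-435 cells were grown for 24 h, then treated with or without 5 μM compound for 20 h. Cells were fixed for 20 min and permeabilised with 0.2% Triton X-100 for 4 min at room temperature. Actin was stained with a mouse anti-actin antibody and an Alexa Fluor 568 anti-mouse antibody, each for 1 h at RT. Nuclei were counterstained with Hoechst 33342, and cells were imaged by confocal microscopy.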

NCI-H522 = assay: Cytotoxicity against human NCI-H522 cells after 48 hrs by SRB assay; type: functional; conditions: NCI-H522, 48 h; method in brief: as §3
[4] = biological target: Glycogen synthase kinase-3 beta (Homo sapiens) (UniProt P49841); assay: Inhibition of human GSK3 beta at 10 uM
Sequence of Glycogen synthase kinase-3 beta (Homo sapiens) (P49841 whole entry, looked up): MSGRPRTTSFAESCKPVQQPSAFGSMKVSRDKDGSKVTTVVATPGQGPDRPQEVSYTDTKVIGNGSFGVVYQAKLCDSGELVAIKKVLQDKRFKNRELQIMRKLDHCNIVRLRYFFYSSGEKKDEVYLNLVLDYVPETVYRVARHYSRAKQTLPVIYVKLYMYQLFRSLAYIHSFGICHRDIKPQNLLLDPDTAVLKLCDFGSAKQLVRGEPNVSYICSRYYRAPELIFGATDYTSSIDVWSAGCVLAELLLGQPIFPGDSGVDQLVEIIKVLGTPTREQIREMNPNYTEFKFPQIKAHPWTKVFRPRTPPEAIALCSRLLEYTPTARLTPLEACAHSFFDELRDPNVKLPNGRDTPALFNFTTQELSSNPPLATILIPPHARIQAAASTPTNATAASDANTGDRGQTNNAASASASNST
Method in brief: (§5)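 Kinase selectivity panel of 19 protein tyrosine kinases and 30 serine/threonine kinases, run by a contract lab (CEREP). Each compound was tested at a single dose of 10 μM in duplicate.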

[5] = biological target: Cyclin-dependent kinase 1 (Homo sapiens) (UniProt P06493); assay: Inhibition of human CDK1 at 10 uM; method in brief: as §5
Sequence of Cyclin-dependent kinase 1 (Homo sapiens) (P06493 whole entry, looked up): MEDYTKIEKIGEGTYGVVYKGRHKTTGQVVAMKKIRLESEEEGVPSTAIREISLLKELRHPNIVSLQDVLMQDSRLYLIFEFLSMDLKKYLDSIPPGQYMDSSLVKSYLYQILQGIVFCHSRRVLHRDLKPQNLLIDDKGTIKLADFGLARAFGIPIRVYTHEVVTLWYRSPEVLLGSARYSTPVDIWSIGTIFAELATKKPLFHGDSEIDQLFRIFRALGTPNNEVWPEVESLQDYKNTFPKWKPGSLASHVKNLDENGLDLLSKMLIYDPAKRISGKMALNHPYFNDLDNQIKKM

OVCAR-3 = assay: Cytotoxicity against human OVCAR3 cells after 48 hrs by SRB assay; type: functional; conditions: OVCAR-3, 48 h; method in brief: as §3
NCI-H460 = assay: Cytotoxicity against human NCI-H460 cells after 48 hrs by SRB assay; type: functional; conditions: NCI-H460, 48 h; method in brief: as §3
HCT-15 = assay: Cytotoxicity against human HCT15 cells after 48 hrs by SRB assay; type: functional; conditions: HCT-15, 48 h; method in brief: as §1
HOP-92 = assay: Cytotoxicity against human HOP92 cells after 48 hrs by SRB assay; type: functional; conditions: HOP-92, 48 h; method in brief: as §1
786-0 = assay: Cytotoxicity against human […] cells after 48 hrs by SRB assay; type: functional; conditions: 786-0, 48 h; method in brief: as §1
MDA-MB-435 [6] = assay: Induction of apoptosis in human MDA-MB-435 cells assessed as chromatin condensation at 5 uM after 20 hrs by Hoechst 33342 staining-based phase-contrast microscopy; type: functional, cell-based
MDA-MB-435 [7] = assay: Cytotoxicity against human MDA-MB-435 cells after 48 hrs by SRB assay; type: functional, cell-based; conditions: MDA-MB-435, 48 h; method in brief: as §3
LOX IMVI = assay: Cytotoxicity against human LOXIMVI cells after 48 hrs by SRB assay; type: functional; method in brief: as §1
MDA-MB-435 [8] = assay: Cell cycle arrest in human MDA-MB-435 cells assessed as accumulation at S phase at 5 uM after 48 hrs by propidium iodide staining-based FACS analysis (reference value: 22.8%); type: functional
M14 = assay: Cytotoxicity against human M14 cells after 48 hrs by SRB assay; type: functional; conditions: M14, 48 h; method in brief: as §1
HCT-116 = assay: Cytotoxicity against human HCT116 cells after 48 hrs by SRB assay; type: functional; conditions: HCT-116, 48 h; method in brief: as §1
MDA-MB-435 [9] = assay: Cell cycle arrest in human MDA-MB-435 cells assessed as accumulation at subG1 phase at 5 uM after 48 hrs by propidium iodide staining-based FACS analysis (reference value: 0.1%); type: functional
[10] = Cytotoxicity against human CAL-1 cells assessed as reduction in cell growth at 1 to 10 uM after 48 hrs by MTT assay relative to untreated control; type: functional; parameters: scale not given: the % may be the effect or the level left
Method in brief: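 CAL1 melanoma cells grown in DMEM with 2 mM L-glutamine and 10% FCS at 37 °C, 5% CO2. Seeded at 10^4 cells/well, grown 24 h, then treated 48 h across 100–0.01 μM (compounds dissolved in medium). Read-out: 0.5 mg mL⁻¹ MTT for 4 h, crystals dissolved in EtOH/DMSO 1:1, absorbance at 540 nm.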

MDA-MB-435 [11] = assay: Induction of apoptosis in human MDA-MB-435 cells assessed as stretched stress action fibres at 5 uM after 20 hrs by Hoechst 33342 staining-based […] microscopy; type: functional, cell-based; method in brief: as §4
[12] = read-out: LC50 (the source's name)

Work on `C[C@@H]1NC(c2ccc(Br)cc2)=Nc2nc3ccccn3c2C1=O` yielded a GI50 (COLO 205) of 1.87 µM, a TGI (COLO 205) of 4.75 µM and a CC50 (COLO 205; [12]) of 95.8 µM. The GI50 (SW-620) was 3.75 µM, the TGI (SW-620) was over 100 µM and the CC50 (SW-620; [12]) was over 100 µM. The GI50 (SNB-19) was 7.45 µM, the TGI (SNB-19) was over 100 µM and the CC50 (SNB-19; [12]) was over 100 µM. The GI50 (SK-OV-3) was 4.41 µM, the TGI (SK-OV-3) was over 100 µM and the CC50 (SK-OV-3; [12]) was over 100 µM. For the same molecule, the Activity (MDA-MB-435 [1]) was 35%, the GI50 (NCI-H226) was 14.7 µM and the TGI (NCI-H226) was over 100 µM. For the same molecule, the CC50 (NCI-H226; [12]) was over 100 µM, the GI50 (SF-539) was 7.98 µM and the TGI (SF-539) was 85.3 µM. The CC50 (SF-539; [12]) was over 100 µM, the GI50 [2] was 8.11 µM and the TGI [2] was over 100 µM. For the same molecule, the CC50 [2, 12] was over 100 µM, the Activity (MDA-MB-435 [3]) was “Active” and the GI50 (NCI-H522) was 3.23 µM. The TGI (NCI-H522) was 18.4 µM, the CC50 (NCI-H522; [12]) was over 100 µM and the inhibition [4] was “inactive”. For the same molecule, the inhibition [5] was “inactive”, the GI50 (OVCAR-3) was 3.34 µM and the TGI (OVCAR-3) was 17.8 µM. It also gave a CC50 (OVCAR-3; [12]) of over 100 µM, a GI50 (NCI-H460) of 3.06 µM and a TGI (NCI-H460) of over 100 µM. For the same molecule, the CC50 (NCI-H460; [12]) was over 100 µM, the GI50 (HCT-15) was 3.64 µM and the TGI (HCT-15) was over 100 µM. The CC50 (HCT-15; [12]) was over 100 µM, the GI50 (HOP-92) was 1.16 µM and the TGI (HOP-92) was 22.9 µM. For the same molecule, the CC50 (HOP-92; [12]) was over 100 µM, the GI50 (786-0) was 28.3 µM and the TGI (786-0) was over 100 µM. The CC50 (786-0; [12]) was over 100 µM, the Activity (MDA-MB-435 [6]) was “Active” and the GI50 (MDA-MB-435 [7]) was 1.33 µM. The IC50 (MDA-MB-435 [7]) was 1.3 µM, the LC50 (MDA-MB-435 [7]) was over 100 µM and the TGI (MDA-MB-435 [7]) was 7.1 µM. The GI50 (LOX IMVI) was 6.34 µM, the TGI (LOX IMVI) was over 100 µM and the CC50 (LOX IMVI; [12]) was over 100 µM. The Activity (MDA-MB-435 [8]) was 30.8%, the GI50 (M14) was 3.2 µM and the TGI (M14) was 48.2 µM. For the same molecule, the CC50 (M14; [12]) was over 100 µM, the GI50 (HCT-116) was 4.04 µM and the TGI (HCT-116) was over 100 µM. It also gave a CC50 (HCT-116; [12]) of over 100 µM and an Activity (MDA-MB-435 [9]) of 8.6%.

For `C[C@@H]1NC(c2ccccc2)=Nc2nc3ccccn3c2C1=O`, the Activity [10] was 20% and the Activity (MDA-MB-435 [11]) was “inactive”.
